{"source": "ChEMBL document CHEMBL1121364", "about": "“Nucleoside conjugates as potential antitumor agents. 3. Synthesis and antitumor activity of 1-(beta-D-arabinofuranosyl)cytosine conjugates of corticosteroids” (1980)", "key": {"L1210 [1]": {"system": "L1210", "assay": "Antitumor activity in the mice with intraperitoneal implanted L1210 lymphoid leukemia at the dose 50 mg/kg/day x 5 was determined as Survival time in days; Range is 14-23 days", "assay_type": "functional, Mus musculus", "summary_of_the_method": "(§1)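 Female C3D2F1/J mice (C3H/HeJ × DBA/2J), groups of six to eight, average weight 25 g. Each mouse got 1 × 10^6 L1210 ascites cells ip, taken from DBA/2Ha donor mice bearing 3-5 day tumors. Compound was dissolved in 0.154 N NaOH and neutralized with 0.154 N HCl (final 0.9% NaCl). Dosed ip daily ×5, starting 24 h after implant. Recorded body weight change on day 8, survival range, median survival and 30-day survivors. ILS = (T/C − 1) × 100.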"}, "L1210 [2]": {"system": "L1210", "assay": "Antitumor activity in the mice with intraperitoneal implanted L1210 lymphoid leukemia at the dose 18.7 and 26.6 mg/kg/day x 5 was determined as percentage increase in the life span as compared with control tumor bearers", "assay_type": "functional, Mus musculus", "summary_of_the_method": "as §1"}, "L1210 [3]": {"system": "L1210", "assay": "Antitumor activity in the mice with intraperitoneal implanted L1210 lymphoid leukemia at the dose 25 mg/kg/day x 5 was determined as Survival time in days; Range is 14-27 days", "assay_type": "functional, Mus musculus", "summary_of_the_method": "as §1"}, "L1210 [4]": {"system": "L1210", "assay": "Antitumor activity in the mice with intraperitoneal implanted L1210 lymphoid leukemia at the dose 75 mg/kg/day x 5 was determined as percentage increase in the life span as compared with control tumor bearers", "assay_type": "functional", "conditions": "Mus musculus, L1210, ip", "summary_of_the_method": "(§2)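 C3D2F1/J female mice (C3H/HeJ female × DBA/2J male), groups of six to eight, average weight 25 g. Inoculated ip with 1 × 10^6 L1210 ascites cells taken from DBA/2Ha donor mice bearing 3-5 day old tumors. Compounds were dissolved in 0.154 N NaOH, neutralized with 0.154 N HCl (final 0.9% NaCl), and given ip daily for 5 days from 24 h post-implant. Median survival T/C; ILS = (T/C − 1) × 100; 30-day survivors counted.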"}, "L1210 [5]": {"system": "L1210", "assay": "Antitumor activity in the mice with intraperitoneal implanted L1210 lymphoid leukemia at the dose of 25 mg/kg/day x 5 was determined as mean survival of treated group compared to untreated; 18/9.5", "assay_type": "functional, Mus musculus", "summary_of_the_method": "as §2"}, "L1210 [6]": {"system": "L1210", "assay": "Antitumor activity in the mice with intraperitoneal implanted L1210 lymphoid leukemia at the dose of 75 mg/kg/day x 5 was determined as mean survival of treated group compared to untreated; 28.5/9.5", "assay_type": "functional, Mus musculus"}, "L1210 [7]": {"system": "L1210", "assay": "Antitumor activity in the mice with intraperitoneal implanted L1210 lymphoid leukemia at the dose 18.7 and 26.6 mg/kg/day x 5 was determined and number of animals survived on 30 th day were reported; 0/8", "assay_type": "functional, Mus musculus", "summary_of_the_method": "as §1"}, "L1210 [8]": {"system": "L1210", "assay": "Antitumor activity in mice with intraperitoneal implanted L1210 lymphoid leukemia at the dose 100 mg/kg/day x 5 was determined as weight change (g/mouse) on 8th day", "assay_type": "functional", "summary_of_the_method": "(§3)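 C3D2F1/J female mice (C3H/HeJ × DBA/2J), groups of six to eight, average 25 g, inoculated ip with 1 × 10^6 L1210 ascites cells taken from DBA/2Ha donor mice carrying 3-5 day tumors. Compound dissolved in 0.154 N NaOH, then neutralized with 0.154 N HCl to give 0.9% NaCl. Given ip daily for 5 consecutive days starting 24 h after implantation. Body weight change per mouse recorded on day 8.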"}, "L1210 [9]": {"system": "L1210", "assay": "Antitumor activity in the mice with intraperitoneal implanted L1210 lymphoid leukemia at the dose 100 mg/kg/day x 5 was determined as Survival time in days; Range is 10-16 days", "assay_type": "functional, Mus musculus", "summary_of_the_method": "as §1"}, "L1210 [10]": {"system": "L1210", "assay": "Antitumor activity in the mice with intraperitoneal implanted L1210 lymphoid leukemia at the dose 9.2 and 13.2 mg/kg/day x 5 was determined as Survival time in days; Range is 13-24 days", "assay_type": "functional, Mus musculus", "summary_of_the_method": "as §2"}, "L1210 [11]": {"system": "L1210", "assay": "Antitumor activity in the mice with intraperitoneal implanted L1210 lymphoid leukemia at the dose 100 mg/kg/day x 5 was determined as percentage increase in the life span as compared with control tumor bearers", "assay_type": "functional", "conditions": "Mus musculus, L1210, ip", "summary_of_the_method": "as §1"}, "L1210 [12]": {"system": "L1210", "assay": "Antitumor activity in the mice with intraperitoneal implanted L1210 lymphoid leukemia at the dose of 50 mg/kg/day x 5 was determined as mean survival of treated group compared to untreated; 20.5/8.5", "assay_type": "functional, Mus musculus"}, "L1210 [13]": {"system": "L1210", "assay": "Antitumor activity in the mice with intraperitoneal implanted L1210 lymphoid leukemia at the dose 9.2 and 13.2 mg/kg/day x 5 was determined and number of animals survived on 30 th day were reported; 0/6", "assay_type": "functional, Mus musculus", "summary_of_the_method": "as §2"}, "L1210 [14]": {"system": "L1210", "assay": "Antitumor activity in the mice with intraperitoneal implanted L1210 lymphoid leukemia at the dose 75 mg/kg/day x 5 was determined as Survival time in days; Range is 18-37 days", "assay_type": "functional, Mus musculus", "summary_of_the_method": "as §2"}, "L1210 [15]": {"system": "L1210", "assay": "In Vitro evaluation for the antiproliferative activity by observing the growth inhibition of L1210 lymphoid leukemia cells in culture at 72 hour", "assay_type": "functional, Mus musculus", "summary_of_the_method": "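Growth of L1210 lymphoid leukemia cells in culture measured by Trypan blue exclusion of viable cells after 72 h of drug exposure. ED50 is the concentration giving 50% growth inhibition. In some runs the compound was first preincubated in medium at 37 °C for 24 or 48 h before the assay.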"}, "L1210 [16]": {"system": "L1210", "assay": "Antitumor activity in the mice with intraperitoneal implanted L1210 lymphoid leukemia at the dose 50 mg/kg/day x 5 was determined as percentage increase in the life span as compared with control tumor bearers", "assay_type": "functional", "conditions": "Mus musculus, L1210, ip", "summary_of_the_method": "as §2"}, "L1210 [17]": {"system": "L1210", "assay": "Antitumor activity in mice with intraperitoneal implanted L1210 lymphoid leukemia at the dose 25 mg/kg/day x 5 was determined as weight change (g/mouse) on 8th day", "assay_type": "functional", "summary_of_the_method": "as §3"}, "L1210 [18]": {"system": "L1210", "assay": "Antitumor activity in the mice with intraperitoneal implanted L1210 lymphoid leukemia at the dose 50 mg/kg/day x 5 was determined and number of animals survived on 30 th day were reported; 0/8", "assay_type": "functional, Mus musculus", "summary_of_the_method": "as §1"}, "L1210 [19]": {"system": "L1210", "assay": "Antitumor activity in the mice with intraperitoneal implanted L1210 lymphoid leukemia at the dose 9.2 and 13.2 mg/kg/day x 5 was determined as percentage increase in the life span as compared with control tumor bearers", "assay_type": "functional, Mus musculus", "summary_of_the_method": "as §2"}, "L1210 [20]": {"system": "L1210", "assay": "Antitumor activity in mice with intraperitoneal implanted L1210 lymphoid leukemia at the dose 50 mg/kg/day x 5 was determined as weight change (g/mouse) on 8th day", "assay_type": "functional", "summary_of_the_method": "as §3"}, "L1210 [21]": {"system": "L1210", "assay": "Antitumor activity in the mice with intraperitoneal implanted L1210 lymphoid leukemia at the dose 25 mg/kg/day x 5 was determined and number of animals survived on 30 th day were reported; 0/8", "assay_type": "functional, Mus musculus", "summary_of_the_method": "as §1"}, "L1210 [22]": {"system": "L1210", "assay": "Antitumor activity in the mice with intraperitoneal implanted L1210 lymphoid leukemia at the dose of 100 mg/kg/day x 5 was determined as median survival of treated group compared to untreated; 16/11"}, "L1210 [23]": {"system": "L1210", "assay": "Antitumor activity in mice with intraperitoneal implanted L1210 lymphoid leukemia at the dose 75 mg/kg/day x 5 was determined as weight change (g/mouse) on 8th day", "assay_type": "functional", "summary_of_the_method": "as §3"}, "L1210 [24]": {"system": "L1210", "assay": "Antitumor activity in the mice with intraperitoneal implanted L1210 lymphoid leukemia at the dose 25 mg/kg/day x 5 was determined as percentage increase in the life span as compared with control tumor bearers", "assay_type": "functional", "conditions": "Mus musculus, L1210, ip", "summary_of_the_method": "as §1"}, "L1210 [25]": {"system": "L1210", "assay": "Antitumor activity in the mice with intraperitoneal implanted L1210 lymphoid leukemia at the dose 100 mg/kg/day x 5 was determined and number of animals survived on 30 th day were reported; 0/6", "assay_type": "functional, Mus musculus", "summary_of_the_method": "as §1"}, "L1210 [26]": {"system": "L1210", "assay": "Antitumor activity in the mice with intraperitoneal implanted L1210 lymphoid leukemia at the dose 75 mg/kg/day x 5 was determined and number of animals survived on 30 th day were reported; 3/8", "assay_type": "functional, Mus musculus", "summary_of_the_method": "as §2"}}}
{"smiles": "C[C@]12CCC(=O)C=C1CC[C@@H]1[C@@H]2CC[C@@]2(C)[C@H]1CC[C@]2(O)C(=O)COP(=O)(O)OC[C@H]1O[C@@H](n2ccc(N)nc2=O)[C@@H](O)[C@@H]1O", "values": [{"measurement": "Survival time", "setting": "L1210 [1]", "result": 14, "unit": "days"}, {"measurement": "ILS", "setting": "L1210 [2]", "result": 77, "unit": "%"}, {"measurement": "Survival time", "setting": "L1210 [3]", "result": 14, "unit": "days"}, {"measurement": "ILS at 75 mg/kg/day", "setting": "L1210 [4]", "result": 200, "unit": "%"}, {"measurement": "T/C", "setting": "L1210 [5]", "result": 18}, {"measurement": "T/C", "setting": "L1210 [6]", "result": 28.5}, {"measurement": "Survivors", "setting": "L1210 [7]", "result": 0}, {"measurement": "Weight change", "setting": "L1210 [8]", "result": -3.82, "unit": "g mouse-1"}, {"measurement": "Survival time", "setting": "L1210 [9]", "result": 10, "unit": "days"}, {"measurement": "Survival time", "setting": "L1210 [10]", "result": 13, "unit": "days"}, {"measurement": "ILS at 100 mg/kg/day", "setting": "L1210 [11]", "result": 46, "unit": "%"}, {"measurement": "T/C", "setting": "L1210 [12]", "result": 20.5}, {"measurement": "Survivors", "setting": "L1210 [13]", "result": 0}, {"measurement": "Survival time", "setting": "L1210 [14]", "result": 18, "unit": "days"}, {"measurement": "ED 50", "setting": "L1210 [15]", "result": 80, "unit": "nM"}, {"measurement": "ILS at 50 mg/kg/day", "setting": "L1210 [16]", "result": 141, "unit": "%"}, {"measurement": "Weight change", "setting": "L1210 [17]", "result": 1.55, "unit": "g mouse-1"}, {"measurement": "Survivors", "setting": "L1210 [18]", "result": 0}, {"measurement": "ILS", "setting": "L1210 [19]", "result": 59, "unit": "%"}, {"measurement": "Weight change", "setting": "L1210 [20]", "result": -2.5, "unit": "g mouse-1"}, {"measurement": "Survivors", "setting": "L1210 [21]", "result": 0}, {"measurement": "T/C", "setting": "L1210 [22]", "result": 16}, {"measurement": "Weight change", "setting": "L1210 [23]", "result": 0.46, "unit": "g mouse-1"}, {"measurement": "ILS at 25 mg/kg/day", "setting": "L1210 [24]", "result": 90, "unit": "%"}, {"measurement": "Survivors", "setting": "L1210 [25]", "result": 0}, {"measurement": "Survivors", "setting": "L1210 [26]", "result": 3}]}
